Structures are written as SMILES. Converted amounts (≈) assume the structure as drawn.

For assay [1], the system named is Vaccinia virus. Put plainly: Dose of compound required to inhibit the vaccinia lederle CA virus induced cytopathogenic effects. In kind it is functional. The conditions noted are these: Orthopoxvirus vaccinia; read-out: ID50 (the source's name). The procedure, abridged:
(§1)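 Southern Research CPE inhibition test in Vero host cells. Confluent monolayers in 96-well plates received drug (minimum seven concentrations, cytotoxic to noncytotoxic) plus virus at 32 CCID50 per 0.1 mL, in triplicate, with cell, virus and drug-cytotoxicity controls. Incubated at 37 °C, 2% CO2. CPE scored microscopically at 3–4 days. VR = 0.1 × sum of CE-grade differences from virus control, halved for partially cytotoxic wells.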
A general note: Damage to the host cells serves as the signal in cytopathic effect assays.

The test system of assay [2] is Vaccinia virus. Put plainly: Degree of inhibition of virus-induced cytopathogenic effect and the degree of cytotoxicity produced by compound against vaccinia lederle CA virus. In kind it is functional, Orthopoxvirus vaccinia. The procedure, abridged: as §1

`Nc1ncnc2c1ncn2[C@@H]1O[C@H](CO)[C@@H](O)[C@@H]1O` [VIDARABINE]: the IC50 in assay [1] stood at 9.8 µg/mL (≈ 36.7 µM). For the same compound, the Virus rating in assay [2] is 3.1.

Source of the values: ChEMBL document CHEMBL1124192, “Cyclopentenylcytosine. A carbocyclic nucleoside with antitumor and antiviral properties” (J Med Chem, 1988).
